Source: PubChem (several laboratories)
Most compounds without a hit are left out; they make up all but 3.7% or so of the library.
AHR act – activators of human aryl hydrocarbon receptor. P35869. AHR-responsive luciferase reporter cells, luminescence. activation, % at 5 µM. 320,000 tested, 2.5% active. AID 2796; in the data active means activation above about 47%;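 further: 0% = vehicle wells and 100% = reference agonist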
SR-BI DiI-HDL act – SR-BI HDL lipid transfer activation; activation, % at 12.5 µM; 320,000 tested, 0.096% active; CHO ldlA[mSR-BI] cells, DiI-HDL uptake fluorescence, 3 h; 100 = double the neutral-control signal; AID 504775;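 active means mean replicate activation of at least 60% and every replicate at or above 60%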;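 further: 0% = median plate neutral-control signal and 100% = twice that signal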
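Assay system: CHO ldlA[mSR-BI] cells, LDL receptor-null, SR-BI overexpressing; medium: Ham's F12 with 0.5% BSA, HEPES 25 mM, pH 7.4; also added: DiI-HDL 10 µg/mL; timing: 3 h uptake period with compound, 37 °C; signal: DiI fluorescence, bottom read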
GAA850 FXN act – frataxin GAA850 promoter activation | HEK293 lucGAA850 FXN promoter luciferase reporter, 24 h; percent of 10 µM SAHA response | activation, % at 6 µM | 360,000 tested, 0.56% active;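 active means activation above the average of all compounds screened plus 3 SD, cutoff fixed separately per campaign, cut at about 7.5% in these data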;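 further: 0% = DMSO wells and 100% = 10 µM SAHA wells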
GASC-1 inh – inhibitors of human GASC-1 (JMJD2C) demethylase; GST-JMJD2C(1-420) H3K9me3 demethylation, DELFIA europium; 330,000 tested, 0.069% active; AID 2099; inhibition, % at 2.35 µM; Q9H3R0;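 active means more than half of a compound's replicate wells show inhibition beyond 50%, single wells judged on their own value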;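 further: signal counts dimethyl H3K9 product captured on neutravidin plate; 0% = median of DMSO wells and 100% = 0.3 times that DMSO median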
SR-BI DiI inh – inhibitors of mouse SR-BI mediated HDL lipid uptake | Q61009 | ldlA[mSR-BI] CHO cells, DiI-HDL uptake fluorescence, 3 h | inhibition, % at 12.5 µM | 320,000 tested, 0.96% active | AID 488896;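 active means mean replicate inhibition of at least 70% and a set share of replicates each scoring 70 or more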;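 further: 0% = median of neutral control wells and 100% = median of positive control wells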
Target sequence (Q61009 whole entry, looked up): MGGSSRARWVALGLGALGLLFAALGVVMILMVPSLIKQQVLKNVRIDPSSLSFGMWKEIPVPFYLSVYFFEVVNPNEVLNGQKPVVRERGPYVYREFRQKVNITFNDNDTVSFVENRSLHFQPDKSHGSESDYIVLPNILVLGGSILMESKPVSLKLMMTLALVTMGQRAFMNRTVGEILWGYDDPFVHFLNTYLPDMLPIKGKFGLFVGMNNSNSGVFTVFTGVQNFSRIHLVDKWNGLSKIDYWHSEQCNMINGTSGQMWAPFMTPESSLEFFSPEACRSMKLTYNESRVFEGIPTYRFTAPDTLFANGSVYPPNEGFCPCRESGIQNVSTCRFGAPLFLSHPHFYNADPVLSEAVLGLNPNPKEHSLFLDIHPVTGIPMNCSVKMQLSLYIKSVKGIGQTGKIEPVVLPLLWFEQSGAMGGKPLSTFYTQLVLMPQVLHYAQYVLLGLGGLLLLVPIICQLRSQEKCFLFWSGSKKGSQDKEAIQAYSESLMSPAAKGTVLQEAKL
The depositor's hits bear a star; u = inconclusive; x = no result given.

SMILES | AHR act | SR-BI DiI-HDL act | GAA850 FXN act | GASC-1 inh | SR-BI DiI inh
O=C(c1ccc(Cl)c(S(=O)(=O)N2CCOCC2)c1)N(Cc1ccco1)Cc1cccs1 | x | 2.7 | -0.3 | x | -2.7
Cc1onc(-c2ccccc2)c1C(=O)NC(=S)NNC(=O)c1ccccc1O | 5.2 | -116.7 | -2.1 | 8.9 | 116.8*
Cc1ccc(C)c(N=Nc2ccc(O)c3ncccc23)c1 | 17.9 | -38.6 | 0.4 | 11.2 | 38.6
CC/C(=N/NC(=O)CNc1ccc(Cl)cc1C)c1ccccc1 | 19.5 | -15.3 | -1.3 | 4.6 | 15.3
COc1ccc2c(c1)cc(C(=O)N/N=C/c1c(O)c(C(=O)O)cc3ccccc13)n2C | 6.6 | -86.2 | -0.3 | 3.9 | 86.2*
Cc1nn(C)cc1C(=O)Nc1ccc2c(c1)OCCO2 | 47.5* | x | -3.7 | -0.3 | x
CCCCC(CC)C(=O)Nc1cc(=O)[nH]c2nc3ccccc3n12 (configuration not stated) | 10.7 | 410.4* | 0.9 | 0.3 | -410.4
C/C(=N\NC(=O)c1ccccc1O)c1c(O)cc(C)oc1=O | 18.5 | -101.5 | 0.7 | -26.5 | 101.4*
Cc1cc(C)c(C#N)c(Oc2ccc(O)cc2)n1 | 1.5 | -18.6 | 0.0 | 22.9 | 20.8
N#Cc1ccc(N2CCOCC2)nc1 | -1.9 | 30.1 | 0.3 | 1.4 | -30.1
O=C(Nc1ccccc1)c1cccc2c(Br)cccc12 | 57.2* | -38.7 | 1.2 | -6.2 | 38.7
COc1cccc(Nc2nc(-c3sc(NC(=O)c4ccco4)nc3C)cs2)c1 | 46.0 | -55.3 | -2.3 | 12.1 | 55.3
CN1CCN(c2ccc([N+](=O)[O-])cc2C(=O)c2ccc(Cl)cc2)CC1 | -0.3 | -8.9 | -6.1 | 13.5 | 8.9
CN=C(Nc1ccccc1)SC1CC(=O)N(c2ccc(C(=O)OC)cc2)C1=O (configuration not stated) | 1.8 | -10.2 | -3.2 | -1.2 | 10.2
CCOC(=O)c1[nH]c2cc(OC)c(OC)cc2c1NC(=O)CN1CCN(c2ccc(OC)cc2)C(C)C1 (configuration not stated) | 1.1 | x | x | 0.9 | x
Fc1ccc(-c2nn3c(C4COc5ccccc5O4)nnc3s2)cc1 (configuration not stated) | 7.7 | 10.1 | 3.4 | 0.7 | -10.1
CCCn1c(N)c(N2CCCCC2)c(=O)n(CC(=O)Nc2ccc(C(C)=O)cc2)c1=O | 1.7 | -6.0 | 0.2 | -1.4 | 6.0
CSc1cccc(NC(=O)Nc2nc3c(C)cccc3s2)c1 | 119.0* | -36.3 | 0.7 | -4.2 | 36.3
O=C(COC(=O)/C=C/c1ccc(F)cc1)Nc1cc(C(F)(F)F)ccc1N1CCOCC1 | 0.6 | 23.4 | 2.1 | 0.5 | -23.4
CCOC(=O)CSc1ccc(-c2nc3ccccc3[nH]2)cn1 | 14.3 | 18.1 | 0.6 | 3.0 | -18.1
O=C(/C=C/c1ccc(S(=O)(=O)N2CCOCC2)cc1)N1CCCCC1 | x | 13.3 | 1.4 | x | -13.3
CN(/N=C/C=C/c1ccccc1)c1cc(=O)n(C)c(=O)[nH]1 | 69.7* | 15.2 | 1.4 | 2.8 | -15.2
CCc1ccc2[nH]c(C(=O)Nc3ccc(Br)c(C)n3)cc2c1 | x | -48.1 | 1.5 | -14.4 | 48.1
COc1ccc(NC(=O)c2ccc3c(c2)N(C)CCS3)cc1 | 72.1* | -61.2 | 1.8 | 2.5 | 61.2
O=C(c1cccn2c(=O)c3ccccc3nc12)N1CCN(c2ccccn2)CC1 | 2.4 | 27.1 | -1.1 | -3.6 | -27.1
SMILES | AHR act | SR-BI DiI-HDL act | GAA850 FXN act | GASC-1 inh | SR-BI DiI inh
Cc1ccc(S(=O)(=O)N2CCN(C(=O)c3cc(C4CC4)nn3-c3ccccc3)CC2)cc1 | x | x | 1.1 | x | x
CC(=O)c1cnc2cc(-c3ccccc3)nn2c1C | 8.3 | -14.3 | 6.5 | 40.7 | 14.3
CC(=O)Nc1nc2cc([N+](=O)[O-])ccc2s1 | -1.4 | 17.1 | -0.9 | -0.2 | -17.1
CC(=O)OCCNc1nc(-c2ccccc2)nc2ccccc12 | 58.0* | -4.9 | 0.3 | 2.4 | 4.9
CCCCNC(=S)NNC(=O)c1cc(-c2cccnc2)nc2ccccc12 | 53.9* | 11.2 | -1.1 | 12.8 | -11.2
Cc1ccc(OCC(=O)N/N=C/c2cccnc2)cc1 | 8.8 | 4.6 | -0.2 | -3.7 | -4.6
COc1ccc2c(c1)O[C@@H](c1cccc(C(F)(F)F)c1)[C@H](O)C2=O | 26.6 | -5.7 | x | 1.2 | 5.7
Oc1ccc(N=Nc2c(O)ccc3ccccc23)cc1 | 79.3* | -69.8 | -1.6 | 9.4 | 69.8
CCOc1ccc(C(=O)Nc2c3c(nn2C(C)(C)C)CSC3)cc1OCC | 0.3 | -75.3 | -5.1 | -4.6 | 75.3*
COC(=O)c1[nH]c(=O)c2ccccc2c1OCc1ccccc1 | 1.1 | 199.8* | 0.0 | 4.3 | -199.8
O=C(N/N=C/c1cc([N+](=O)[O-])ccc1O)c1ccc(COc2ccc3c(c2)CCC3)o1 | x | -136.4 | -3.5 | 1.9 | 136.3*
CCC(C)/C(C)=N/NC(=O)c1ccccc1OCCOc1ccccc1 (configuration not stated) | 78.6* | -4.8 | 3.5 | -5.8 | 4.8
CC(c1ccc(F)cc1)n1cc(S(=O)(=O)N2CCCC2)ccc1=O (configuration not stated) | -0.6 | 13.1 | -0.4 | 8.8 | -13.1
CCOC(=O)c1c(C)[nH]c(O)c1C=Nc1ccc(Cl)cc1 | 76.9* | -1.1 | -2.3 | -7.5 | 1.1
CCOC(=O)c1c2n(c3ccc(OC(C)=O)cc13)CCC2 | 48.3* | 12.5 | -0.4 | -2.3 | -12.5
O=C(CSc1ncccn1)n1c2c(c3ccccc31)CCCC2 | 70.0* | -22.8 | 3.5 | -2.5 | 22.8
Cc1ccc(C(=O)Nc2ccc(Br)c(C(F)(F)F)c2)cc1 | -2.6 | -72.1 | 5.8 | -1.0 | 72.1*
CCCN1C(=O)c2ccccc2NC1c1ccc(Cl)c(Cl)c1 (configuration not stated) | 7.5 | 13.4 | 1.4 | -0.7 | -13.4
O=C(Nc1nc2ccccc2s1)c1cc2c(s1)-c1ccccc1OC2 | 12.4 | 7.5 | 1.8 | 0.1 | -7.5
CCOC(=O)C1=C(C)NC(=O)C(C#N)C1c1ccco1 (configuration not stated) | 16.0 | 60.9* | 2.2 | -21.9 | -60.9
C[C@H]1CC[C@]2(O[C@H](CCO)C[C@H](O)[C@H]2O)O1 | 0.1 | 2.8 | -0.9 | -3.4 | -2.8
CCN=C1S/C(=C\c2ccc(-c3cccc(C(=O)O)c3)o2)C(=O)N1CC | 8.7 | u | 8.4* | 8.7 | -66.5
O=C(Nc1ccc(Br)cc1)c1cc2ccccn2n1 | 57.0* | 18.9 | 2.4 | -0.2 | -18.9
Cc1[nH]c2ccccc2c(=O)c1C(=O)/C=C/c1ccccc1 | -1.8 | -2.2 | -12.9 | 8.3 | 2.2
CCNc1nc(ON=C(C)C)nc(N(C)C)n1 | 0.9 | 64.1* | -0.4 | 2.3 | -64.1
